What all share (format): functional, Stomach
Assay [1] is filed under the species Rattus norvegicus. The assay can be described thus: Preventive index against ethnol-induced gastric ulcer rat in treated group to control group. The essentials:
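Preventive index = percentage inhibition of gastric mucosal damage: PI = 100 − (ulcer index of treated group / ulcer index of control group × 100). Ulcer index is the summed caliper-measured lesion lengths, taken 1 h after oral 1 ml 70% ethanol in 36 h fasted rats dosed 1 h before ethanol. Compared by one-way ANOVA.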

Assay [2] relates to Rattus norvegicus. The assay can be described thus: Gastroprotective activity against ethanol-induced gastric ulcer in fasted rat accessed as number of ulcer at 20 mg/kg, ip. The settings on record: route intraperitoneal. The essentials:
(§1)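 Rats housed singly, fasted 36 h; test drug given, then 1 h later ulcer induced by oral 1 ml 70% ethanol in distilled water. Killed by cervical dislocation 1 h after ethanol; stomach opened along greater curvature, saline-rinsed, pinned flat. Ulcers counted; each lesion length measured by Vernier caliper, summed as ulcer index. Mean, SD, SE; one-way ANOVA then LSD pairwise test.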

Assay [3] has as its system Rattus norvegicus. The experiment in a line: Gastroprotective activity against ethanol-induced gastric ulcer in fasted rat accessed as gastric ulcer index at 20 mg/kg, ip. The settings on record: route intraperitoneal. The essentials: as §1

`COc1c2ccoc2cc2oc(-c3ccc(Cl)cc3)cc(=O)c12` showed a Preventive_index in the assay filed under Rattus norvegicus [1] of 34.5. For the same compound, the Activity in the assay on Rattus norvegicus [2] turned out to be 25.5; with Rattus norvegicus [3], 33.2 mm.
The like results for `COc1c2ccoc2c(CN2CCN(C)CC2)c2oc(-c3cccnc3)cc(=O)c12` were, in that order, 41.5, 23.7 and 29.7 mm.
In the assay listed under Rattus norvegicus [1], `O=c1cc(-c2ccccc2)oc2c(CN3CCOCC3)c3occc3c(O)c12` had a Preventive_index of 26. Besides, the Activity turned out to be 26.5 in the assay on Rattus norvegicus [2] and 37.5 mm in the assay with Rattus norvegicus [3].
With `COc1c2ccoc2c(CN2CCOCC2)c2oc(-c3ccc(Cl)cc3)cc(=O)c12`, in the assay listed under Rattus norvegicus [1], the Preventive_index is recorded as 26.6. The Activity is 26 in the assay on Rattus norvegicus [2] and 37.2 mm in the assay on Rattus norvegicus [3].
On to `O=c1cc(-c2ccccc2)oc2cc3occc3c(O)c12`, for which the Preventive_index in the assay filed under Rattus norvegicus [1] was found to be 24.3. Further, the results for the Activity with Rattus norvegicus [2] and in the assay with Rattus norvegicus [3] were 25.5 and 38.3 mm, respectively.
On the same counts, the results for `COc1c2ccoc2c(CN2CCOCC2)c2oc(-c3ccccc3)cc(=O)c12` are 21.4, 27.8 and 39.8 mm.
`COc1ccc(-c2cc(=O)c3c(OC)c4ccoc4cc3o2)cc1` had a Preventive_index in the assay listed under Rattus norvegicus [1] of 52.6. Besides, the Activity in the assay with Rattus norvegicus [2] came to 19.7; in the assay on Rattus norvegicus [3], 24 mm.
As for `COc1c2occc2c(OC)c2c(=O)c(CN3CCN(C)CC3)c(-c3cccnc3)oc12`, the Preventive_index in the assay filed under Rattus norvegicus [1] worked out at 44.4. Also, the Activity in the assay on Rattus norvegicus [2] stood at 18.8; with Rattus norvegicus [3], 28.2 mm.
As for `COc1c2ccoc2cc2oc(-c3cccnc3)c(CN(C)C)c(=O)c12`, the Preventive_index in the assay listed under Rattus norvegicus [1] worked out at 38.8. The Activity is 21.2 in the assay with Rattus norvegicus [2] and 31 mm with Rattus norvegicus [3].
On the same counts, the results for `O=c1cc(-c2ccc(Cl)cc2)oc2c(CN3CCOCC3)c3occc3c(O)c12` are 16.1, 28.5 and 42.5 mm.
The compound `O=c1cc(-c2ccc(Cl)cc2)oc2cc3occc3c(O)c12` came in with a Preventive_index in the assay listed under Rattus norvegicus [1] of 33.9. Moreover, the Activity in the assay on Rattus norvegicus [2] is recorded as 22.2; in the assay on Rattus norvegicus [3] it was 33.5 mm.
`COc1c2ccoc2c(CN2CCOCC2)c2oc(-c3cccnc3)cc(=O)c12` yielded a Preventive_index in the assay filed under Rattus norvegicus [1] of 19.5. The Activity in the assay on Rattus norvegicus [2] was 25; with Rattus norvegicus [3], 40.8 mm.
The like results for `COc1c2ccoc2cc2oc(-c3ccccc3)cc(=O)c12` [PINNATIN] were, in that order, 31.3, 23.7 and 34.8 mm.
In turn, `COc1c2ccoc2cc2oc(-c3ccccc3)c(CN3CCOCC3)c(=O)c12` returned a Preventive_index in the assay filed under Rattus norvegicus [1] of 41.6. Besides, the Activity with Rattus norvegicus [2] was 21.8; with Rattus norvegicus [3], 29.6 mm.

These data come from ChEMBL document CHEMBL1147889, “Synthesis of 6- and 9-alkylaminomethyl furoflavones as gastroprotective agents” (2007).
